Compounds with a hit are over-represented: about 4% of the library has one in this group of screens.
TAAR1 antag = human TAAR1 antagonism | actives 1.5% (n = 360,000) | Q96RJ0 | inhibition, % at 3 µM | AID 624466 | CHO RD-HGA16 TAAR1, Fluo-8 calcium fluorescence, antagonist;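 active = inhibition above a per-plate cutoff, the mean inhibition of test compounds on that plate plus 3 SD, cut at about 49% in these data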;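 also: 0% = DMSO plus EC80 beta-PEA response and 100% = DMSO alone without agonist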
Target sequence (Q96RJ0 whole entry, looked up): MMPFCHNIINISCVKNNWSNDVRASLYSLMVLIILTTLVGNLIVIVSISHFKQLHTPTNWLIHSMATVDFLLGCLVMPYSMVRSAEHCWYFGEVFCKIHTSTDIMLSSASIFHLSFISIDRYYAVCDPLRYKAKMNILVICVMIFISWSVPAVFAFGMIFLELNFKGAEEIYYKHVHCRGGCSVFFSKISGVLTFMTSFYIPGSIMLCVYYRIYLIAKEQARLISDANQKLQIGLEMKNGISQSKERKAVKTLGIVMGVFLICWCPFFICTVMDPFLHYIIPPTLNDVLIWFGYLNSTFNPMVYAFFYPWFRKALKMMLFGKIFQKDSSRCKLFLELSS
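Test system – hTAAR1-expressing CHO RD-HGA16 cells, Gα16-coupled · Also added – β-PEA at EC80 concentration, post-compound challenge · Compound – 3 µM, single point · Incubation – dye loading 75 min at 37 °C, then 30 min room temperature · Measured by – Fluo-8 intracellular calcium dye fluorescence, real-time kinetic reads · Benchmarks – vehicle and agonist controls · Replicates – singlicate, one well per test compound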
TAAR1 agonist = human TAAR1 agonism. Q96RJ0. CHO RD-HGA16 TAAR1, Fluo-8 calcium fluorescence; vehicle wells 0%, saturating PEA agonist 100%. activation, % at 3 µM. actives 0.99% (n = 360,000);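 active = activation above the mean activation of all test compounds in the run plus 3 SD, cut at about 38% in these data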
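Test system: RD-HGA16 (CHO) cells co-expressing Gα16 and hTAAR1 | Doses: Single dose, 3 µM | Schedule: 17-24 h seeding, 75 min 37 °C dye, 30 min RT | Evaluation: % activation from peak over basal fluorescence ratio, DMSO-to-PEA scaled | Technique: Kinetic Fluo-8 calcium fluorescence | Benchmarks: Low control DMSO, high control PEA (EC100)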
CHO parental Ca = signal in parental CHO cells, OX1R antagonist counter-screen; actives 0.63% (n = 330,000); AID 463079; inhibition, % at 5.6 µM; parental CHO-K1, ATP-induced calcium, Fluo-8 fluorescence;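 active = inhibition above that plate's mean sample inhibition plus 3 SD, cut at about 26% in these data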;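 also: 0% = ATP-challenged DMSO wells and 100% = DMSO wells without ATP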
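Test system: parental CHO cells; detection: calcium-sensitive Fluo-8 fluorescence; evaluation: percent inhibition of calcium signal; also added: ATP as calcium-mobilizing challenge; repeats: one well per compound; control set: ATP-challenged DMSO wells low, unchallenged DMSO wells high; compound: single nominal dose of 5.6 µM per compound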
OX1R antag-1 = blocks the human orexin 1 receptor; O43613; OX1R-expressing cells, FRET antagonist read-out; inhibition, % at 6.6 µM; actives 1.8% (n = 330,000); AID 485270; in the data active = inhibition mostly above about 38%, no sharp cut-off; inactive = mostly below about 40%;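 also: 0% = agonist challenge alone and 100% = reference antagonist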
Target sequence (O43613 whole entry, looked up): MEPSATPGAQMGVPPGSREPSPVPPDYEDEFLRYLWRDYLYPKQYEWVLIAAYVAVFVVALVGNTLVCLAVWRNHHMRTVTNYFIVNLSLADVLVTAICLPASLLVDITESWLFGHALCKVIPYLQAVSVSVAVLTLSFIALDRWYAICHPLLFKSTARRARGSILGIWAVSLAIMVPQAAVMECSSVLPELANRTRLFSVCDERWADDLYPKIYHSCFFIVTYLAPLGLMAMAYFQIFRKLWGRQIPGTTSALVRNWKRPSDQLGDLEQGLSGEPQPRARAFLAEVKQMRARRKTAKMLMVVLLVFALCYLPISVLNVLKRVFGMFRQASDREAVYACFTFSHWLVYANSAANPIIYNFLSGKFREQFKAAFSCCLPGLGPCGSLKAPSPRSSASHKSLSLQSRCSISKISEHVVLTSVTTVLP
OX1R antag-2 = human HCRTR1 antagonism; O43613; CHO/OX1R cells, Fluo-8 calcium fluorescence, orexin A; inhibition, % at 5 µM; actives 0.43% (n = 330,000);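 active = inhibition above its plate's threshold, mean inhibition of all tested compounds on the plate plus 3 SD, cut at about 37% in these data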;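 also: 0% = orexin A challenge wells and 100% = SB-334867-A antagonist wells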
TAAR1 ag confirm = human TAAR1 agonism, confirmed; shares compounds with TAAR1 agonist; activation, % at 3 µM; AID 651783; actives 82% (n = 2,400); CHO RD-HGA16 TAAR1, Fluo-8 calcium fluorescence; scaled: DMSO 0%, maximal phenethylamine 100%;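 active = activation above a cutoff set at the run's mean compound activation plus 3 SD, cut at about 39% in these data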
Ga16 nonsel ag = nonselective agonist in parental cells, TAAR1 agonist counter-screen; CHO-Ga16 parental, Fluo-8 calcium fluorescence; normalized to maximal ATP response, DMSO zero; actives 50% (n = 2,400); activation, % at 3 µM; shares compounds with TAAR1 agonist;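 active = activation above the run cutoff, the mean activation over all tested wells plus 3 SD, cut at about 12% in these data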;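 also: 0% = DMSO wells and 100% = maximal ATP response on the peak over basal ratio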
TAAR1 desensitize = TAAR1 response desensitization, agonist counter-screen; shares compounds with TAAR1 agonist; CHO RD-HGA16 hTAAR1, Fluo-8 calcium, beta-PEA response inhibition; inhibition, % at 3 µM; actives 46% (n = 2,400); AID 651951;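 active = inhibition above the run cutoff, the mean inhibition of all test compounds plus 3 SD, cut at about 49% in these data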;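 also: beta-PEA stimulus applied at its EC80; loss of beta-PEA calcium signal after compound pretreatment read as receptor desensitization; 0% = DMSO with beta-PEA at EC80 and 100% = DMSO alone without agonist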
Ga16 antag count = nonselective Ga16 antagonist in TAAR1 agonist counter-screen | shares compounds with TAAR1 agonist | CHO-Ga16 ATP-induced calcium, Fluo-8 fluorescence | inhibition, % at 3 µM | actives 39% (n = 2,400);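 active = inhibition above the plate's mean compound inhibition plus 3 SD, computed per plate, cut at about 22% in these data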;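 also: 0% = EC80 ATP with DMSO and 100% = DMSO wells without ATP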
The depositor's hits bear a star; x = not tested or not shown.

SMILES | TAAR1 antag | TAAR1 agonist | CHO parental Ca | OX1R antag-1 | OX1R antag-2 | TAAR1 ag confirm | Ga16 nonsel ag | TAAR1 desensitize | Ga16 antag count
CCCc1cc(=O)[nH]c(SCC(=O)c2ccc3c(c2)NC(=O)CO3)n1 | 5 | 54* | -4 | 2 | -21 | 5 | 7 | -2 | 6
CCN(CC)S(=O)(=O)c1cc(NC(=O)CCCOc2ccc(C(C)=O)cc2)ccc1C | 22 | 7 | -4 | 18 | -5 | x | x | x | x
COCCNC(=O)C(c1cccs1)N(Cc1ccccc1)C(=O)Cn1nnc2ccccc21 (stereo not given) | 2 | 17 | -36 | 17 | -39 | x | x | x | x
CC1CCc2c(sc(NS(=O)(=O)c3ccccc3)c2C(=O)OC(C)C)C1 (stereo not given) | 17 | 43* | -6 | 23 | -17 | 24 | 19* | 26 | 26*
CC1=CC(C)(C)N(C(=O)c2ccc(F)cc2)c2cc3c(cc21)OCO3 | 37 | 59* | 5 | 9 | 3 | 62* | 41* | 46 | 34*
CC(C)(C)c1ccc(C(=O)NC(=S)NNC(=O)c2cccs2)cc1 | 105* | 174* | 31 | 1 | 33 | 159* | 129* | 107* | 102*
Cc1ccc(NC(=O)N2CCc3ccccc3C2)cc1 | 8 | 68* | -6 | 10 | -16 | 43* | 1 | 5 | 1
CCCOc1ccc2oc(=O)c3c(c2c1)CCCN3C(=O)CN1CCc2ccccc2C1 | 3 | 73* | -16 | 19 | -23 | 54* | -1 | 13 | 11
COc1ccc(NC(=S)N2CCc3ccccc3C2)cc1OC | x | x | 9 | 3 | -6 | x | 7 | x | 4
O=C(CCNC(=O)c1ccco1)NNC(=O)c1ccc(Br)cc1 | -2 | 5 | x | x | x | x | x | x | x
Cc1c(C(=O)NCc2ccc([N+](=O)[O-])cc2)sc(=O)n1Cc1ccc2c(c1)OCO2 | 74* | 104* | x | x | x | 106* | 63* | 81* | 49*
CCCCN1C(=O)/C(=C/C=C2\SCCN2C)SC1=S | 28 | 71* | x | x | x | 50* | 34* | 40 | 45*
CCCCN(Cc1ccccc1)C(=O)CCN1C(=O)C2C3C=CC(C3)C2C1=O (stereo not given) | 12 | 1 | -11 | 12 | -26 | x | x | x | x
Cc1cc(NS(=O)(=O)c2c(C)[nH]c(=O)[nH]c2=O)ccc1Br | 37 | 73* | x | x | x | 0 | 4 | 6 | 7
CCN(c1ccccc1)S(=O)(=O)c1c[nH]c2ccc([N+](=O)[O-])cc12 | 18 | 5 | -17 | 2 | -16 | x | x | x | x
CC(=O)c1ccc2cc3c(cc2c1)OCO3 | 9 | 0 | x | x | x | x | x | x | x
O=C(NC(=S)NNC(=O)c1ccco1)c1ccc(Br)cc1 | 27 | 94* | 6 | 2 | -12 | 92* | 72* | 36 | 32*
Cc1ccc(C(=O)NNC(=S)NC(=O)COc2ccccc2)cc1 | 74* | 142* | 1 | 28 | 1 | 130* | 111* | 89* | 68*
CC(C)(C)c1ccc(C(=O)NNC(=S)NC(=O)c2cccnc2)cc1 | 35 | 86* | -7 | 5 | 0 | 49* | 47* | 38 | 28*
COc1ccc(C(CCNC(C)c2ccccc2)c2ccc(F)cc2)cc1 (stereo not given) | 15 | 51* | -1 | 7 | 1 | 66* | 35* | 38 | 34*
Cc1ccc(S(=O)(=O)n2nc(OC(=O)c3cccc(F)c3)cc2N)cc1 | 9 | 103* | -3 | 19 | -13 | 56* | 38* | 26 | 15
Cc1ccc(NS(=O)(=O)c2ccc(C(=O)N3CCCC(C(F)(F)F)C3)cc2)cc1 (stereo not given) | 89* | 142* | 31 | 8 | 45* | 125* | 90* | 88* | 48*
Cc1cc(C(=O)COC(=O)c2cccnc2Cl)c(C)n1C | -7 | 1 | 5 | -4 | -7 | x | x | x | x
NC(Cc1ccc(O)cc1)C(=O)NN=Cc1ccccc1O (stereo not given) | -7 | 2 | x | x | x | x | x | x | x
CC(C)(C)c1ccc(-c2c(C#N)c(N)nc3c2CCCC3)s1 | -8 | 2 | -11 | 15 | -32 | x | x | x | x
SMILES | TAAR1 antag | TAAR1 agonist | CHO parental Ca | OX1R antag-1 | OX1R antag-2 | TAAR1 ag confirm | Ga16 nonsel ag | TAAR1 desensitize | Ga16 antag count
CC(=O)c1cccc(NC(=S)NC(=O)Cc2ccc(Cl)cc2)c1 | 57* | 94* | -2 | -6 | 10 | 106* | 59* | 85* | 47*
CCNC(=S)Nc1cccc([N+](=O)[O-])c1 | x | x | 10 | 24 | 3 | x | x | x | x
CC1(C)CC(=O)C(C=NCCc2ccc(O)cc2)=C(O)C1 | 32 | 66* | -7 | 16 | -11 | 106* | 0 | 79* | -4
COc1cc(CNc2ncnc3c2ncn3[C@H]2CN(CCc3ccccc3)C[C@@H](CO)O2)cc(OC)c1OC | -19 | 59* | x | x | x | 64* | 1 | 18 | 9
CC(C)c1nnc(SCC(=O)NC2CCCCC2)n1C | 1 | -4 | 0 | -11 | -13 | x | x | x | x
CCCOc1ccc(C(=O)NNC(=S)NC(=O)c2cc(-c3ccccc3)nc3ccccc23)cc1 | 22 | 55* | -10 | 18 | -14 | 83* | 72* | 77* | 74*
Cc1onc(-c2ccccc2)c1C(=O)NN=Cc1cc(Cl)cc(Cl)c1O | 5 | 9 | x | x | x | x | x | x | x
Cc1noc(C)c1COC(=O)c1cccc(S(=O)(=O)N2CCOCC2)c1 | 16 | 48* | -4 | 5 | -31 | 3 | 1 | -1 | 8
Cc1ccc(C)c(N/C(N)=N/c2nc(C)cc(C)n2)c1 | 98* | 116* | 26 | 9 | 70* | 105* | 67* | 99* | 76*
CCOC(=O)CC1C(=O)NCCN1C(=O)c1cccc(OC)c1 (stereo not given) | 3 | -1 | 7 | 8 | -11 | x | x | x | x
Nc1nc(SCC(=O)N2CCc3ccccc3C2)[nH]c(=O)c1-c1ccccc1 | 90* | 92* | -6 | 9 | 2 | 107* | 22* | 95* | -4
COc1ccc(N(CC(=O)Nc2nccs2)S(=O)(=O)c2c(C)[nH]c(=O)[nH]c2=O)cc1 | 20 | 3 | 9 | 5 | -5 | x | x | x | x

Compound activity deposited in PubChem by The Scripps Research Institute Molecular Screening Center.
